A selection: hits, their analogues and other compounds. The true share with any hit is near 3%.
SENP1 FRET inh – SENP1 (human) catalytic domain inhibition; inhibition, % at 10 µM; 360,000 tested, 0.21% active; Q9P0U3; recombinant SENP1 catalytic domain, CyPet-SUMO1-YPet FRET cleavage;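 active = inhibition at least 30% at 10 µM, raw YFP signal under a set limit, fluorescence ratio 0.5 to 1.5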;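 note: 0% = enzyme with DMSO and 100% = no enzyme wells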
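System: Recombinant human SENP1 catalytic domain, His6-tagged | Incubation: Enzyme reaction for 50 min at room temperature, dark | Medium: Tris pH 8 with BME, BSA, NP40 and catalase | Also added: 25 nM SUMO1 FRET substrate | Compound: 10 µM single point, 0.5% DMSO | Measured by: FRET fluorescence in CFP and YFP emission channels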
Granule exo inh – lytic granule exocytosis inhibition | AID 651702 | inhibition, % at 10 µM | TALL-104 LAMP-1 surface exposure, flow cytometry; cells stimulated with thapsigargin and PMA | 360,000 tested, 0.66% active;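 active = inhibition above about 55%, limit read from the data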
HNF4A DNA FP – change in binding of human HNF4 alpha to DNA; AID 1224865; activity change, % at 10 µM; HNF4a-FITC DNA binding, fluorescence polarization, 1 h; 360,000 tested, 0.3% active; in the data active = activity change above about 30%, passing the limit was not always enough
H9c2 protect – myocardial damage modulation in H9c2 cells; AID 588492; 360,000 tested, 0.63% active; H9c2 cardiomyocytes, H2O2 injury protection, ATPLite, 2 h; protection from H2O2 cell death, % at 20 µM;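 active = compounds giving at least 50% protection of heart cells from peroxide-induced death in the single-dose screen, raw or plate-pattern-corrected value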;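 note: 0% = DMSO wells with peroxide and 100% = DMSO wells without peroxide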
Pemphigus Ab inh – inhibitors of pemphigus antibody binding to human desmoglein-3 | binding (percent of control), % at 10 µM | DSG3-coupled beads, scFv-anti-DSG3-GFP binding, flow cytometry; stronger effect = lower value | 310,000 tested, 0.48% active;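 active = binding more than 3 SD below its plate's average and above zero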;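 note: hits lower antibody fragment binding to DSG3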
Myeloid diff MLP – promotes myeloid progenitor differentiation. ER-HoxA9 myeloid progenitors, lysozyme-GFP differentiation, flow cytometry. calls only at 10 µM. 360,000 tested, 1% active;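 active = normalized GFP-positive differentiation at or above the plate's own cutoff, the solvent-only control mean plus 3 SD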;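 note: cells exposed to compound for four days before flow analysis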
* hit, by the source's call; i = inactive; nt = no result shown; + = active, no number; ! = not active in a repeat.

SMILES	SENP1 FRET inh	Granule exo inh	HNF4A DNA FP	H9c2 protect	Pemphigus Ab inh	Myeloid diff MLP
Cc1noc(NS(=O)(=O)c2ccc(NS(=O)(=O)c3ccc(C(C)(C)C)cc3)cc2)c1C	2.4	29.1	-0.7	1.4	94.8	i
CCOC(=O)Cn1c(COc2ccccc2OC)[n+](C)c2ccccc21	2.4	-4.5	2.8	-7.2	95.4	i
CCCCn1nnnc1C(c1cc2ccccc2o1)N1CCCN(C(=O)OC(C)(C)C)CC1 (centres undefined)	-2.6	-2.7	3.2	nt	nt	i
CCn1c(SCC(=O)Nc2ccc3c(c2)OCO3)nc2c(c1=O)SC(C)C2 (centres undefined)	-3.2	10.9	-5.4	15.2	97.2	+
Cc1ccc(NC(=O)CS(=O)c2ccccc2N)c(C)c1 (centres undefined)	1.6	-2.5	1.5	-1.1	103.9	i
CC(=O)Nc1cccc(C(=O)/C=C/c2ccc(F)cc2)c1	-0.3	-1.2	2.9	-19.8	97.2	i
Cc1ccc(-c2ccccc2C2=CC(=O)CC(C)(C)C2=O)cc1	2.5	1.3	0.9	-13.2	101.0	i
CCc1ccc(NC(=O)CSc2ccc(-c3ccccn3)nn2)cc1	-0.1	1.5	0.1	50.1*	nt	i
Clc1ccc(N=c2ssnc2Cl)nc1	31.8*	87.1*	6.1	-6.4	100.7	i
O=C1Cn2nnc(-c3ccccc3)c2C2c3ccccc3CCN12 (centres undefined)	1.6	4.2	-3.5	9.2	nt	i
COCCNC(=O)c1[nH]c(C(F)(F)F)nc1-c1ccccc1	1.9	-2.0	1.8	-2.8	nt	i
O=C(CCCn1c(=O)[nH]c2ccccc2c1=O)NCCSCc1ccccc1	-0.5	1.0	-3.7	0.1	23.1*	i
COc1ccccc1N1C(N)=NC(N)=NC1(C)C	-0.4	0.5	-4.5	9.9	107.0	+!
CN(C)S(=O)(=O)c1ccc(Cl)c(NC(=O)CNC2(C)CCS(=O)(=O)C2)c1 (centres undefined)	1.1	-1.3	3.5	2.9	129.9	i
Fc1ccc(CSc2ccc3nnc(-c4cccnc4)n3n2)cc1	1.5	1.7	0.2	79.8*	nt	i
Cc1cc(C=O)c(C)n1-c1cc(C(F)(F)F)ccc1N1CCOCC1	2.3	-4.4	0.2	137.9*	106.4	i
CN(C)c1ccc(CN(C(=O)c2cccs2)C2CCS(=O)(=O)C2)cc1 (centres undefined)	3.1	-3.0	1.7	-4.0	109.3	i
C#Cc1cccc(Nc2nc(NC(C)C)nc3ccsc23)c1	2.3	-7.8	4.7	-22.0	nt	i
CCCCc1ccc(NC(=O)c2ccc(NS(C)(=O)=O)cc2)cc1	3.0	1.3	-2.0	7.3	90.8	+
CCCCOC(=O)C1=C(C)NC(=O)NC1c1cccc([N+](=O)[O-])c1 (centres undefined)	0.1	11.2	0.0	-10.2	111.0	i
O=C(CCCSc1ccc(Cl)cc1)Nc1cc(S(=O)(=O)N2CCOCC2)ccc1O	-12.0	-1.6	1.1	-8.8	97.8	i
COc1cccc(N2CCN(c3ccc4nnc(CCC(=O)Nc5ccc(F)cc5)n4n3)CC2)c1	3.3	10.0	-0.1	8.7	nt	i
CC(=O)Nc1cccc(-c2cc(NC=O)c3ncc(-c4cccc(C(C)=O)c4)n3c2)c1	-25.4	-12.0	2.5	71.0*	nt	i
CCn1nc(NS(=O)(=O)c2ccccc2)c2cc3cc(C)ccc3nc21	-2.2	3.3	1.1	-2.6	nt	i
Cc1cccc2cc3c(N)c(C(=O)Nc4ccc(N5CCOCC5)cc4)sc3nc12	64.8*	9.7	11.1	-11.6	90.3	i
CCCCn1c(NC(=O)c2ccccc2)nc2ccccc21	0.9	3.4	-3.5	81.2*	98.5	i
CN(C)c1ccc(/C=C2\CCC/C(=C\c3ccccc3)C2=O)cc1	-24.8	9.1	106.5	-9.3	165.1	+
CC(=O)NC1=NC(=O)/C(=C/c2cc(C)n(-c3ccc(NC(C)=O)cc3)c2C)S1	-32.2	-1.3	81.9*	4.9	107.0	i

Screens: PubChem BioAssay, several laboratories
